Most compounds without a hit are left out; they make up all but 3.5% or so of the library.
RGS4 act – RGS4 potentiation or activation; B-score at 10 µM; 310,000 compounds, 0.92% hits; HEK293 M3R/inducible RGS4, carbachol calcium flux Fluo4; hits give low values;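 active = B-score of the integrated calcium signal more than 4 SD below the library mean, with starting fluorescence not abnormally high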;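 also: negative B-score means reduced calcium response which marks RGS4 activation or potentiation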
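Reagent: ECmax carbachol challenge; Test system: M3R-expressing HEK293 line, RGS4 induced by doxycycline; Schedule: overnight RGS4 induction, 30 min dye load 37 °C, 20 min compound RT; Detection: calcium dye Fluo4 fluorescence; Read-out: Agonist-evoked peak-minus-minimum fluorescence over baseline, integrated ratio, B score.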
RGS4 block – inhibitors of human RGS4 | B-score at 10 µM | HEK293 M3R/RGS4 inducible, Fluo-4 calcium flux; hits give high values; triggered by carbachol at its EC20 | AID 463165 | P49798 | 310,000 compounds, 0.45% hits;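 active = B-score, a plate-corrected calcium signal, over three deviations above library mean, with baseline fluorescence within five deviations of library mean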;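 also: RGS4 expression induced by doxycycline in cells with stable M3 receptor; B-score is computed from the integrated fluorescence ratio over baseline after carbachol; higher B-score means a larger calcium signal and so more RGS4 inhibition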
Target sequence (P49798 whole entry, looked up): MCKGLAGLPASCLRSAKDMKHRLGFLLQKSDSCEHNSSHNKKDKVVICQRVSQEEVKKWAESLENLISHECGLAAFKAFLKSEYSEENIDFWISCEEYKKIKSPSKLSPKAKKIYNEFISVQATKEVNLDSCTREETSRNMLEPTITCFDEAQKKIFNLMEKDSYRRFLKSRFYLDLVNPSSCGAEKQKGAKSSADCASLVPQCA
MrgX1 agonist – human MrgX1 receptor agonism, primary screen; Q96LB2; MrgX1-HEK293 cells, Fluo-4 calcium fluorescence, agonist mode; hits give high values; B-score at 10 µM; 310,000 compounds, 0.44% hits;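 active = calcium response B-score plate-corrected fluorescence ratio at least 3 library SD, with starting fluorescence B-score inside 5 SD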
Target sequence (Q96LB2 whole entry, looked up): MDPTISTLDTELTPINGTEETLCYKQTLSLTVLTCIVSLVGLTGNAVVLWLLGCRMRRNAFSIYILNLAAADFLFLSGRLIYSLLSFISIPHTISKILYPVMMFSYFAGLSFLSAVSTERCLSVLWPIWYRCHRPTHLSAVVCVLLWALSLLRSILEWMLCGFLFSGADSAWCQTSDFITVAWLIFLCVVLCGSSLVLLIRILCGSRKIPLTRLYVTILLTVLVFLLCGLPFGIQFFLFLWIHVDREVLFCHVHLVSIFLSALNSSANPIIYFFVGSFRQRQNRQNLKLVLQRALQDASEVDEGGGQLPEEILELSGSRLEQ
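Material: MrgX1-expressing HEK293 cells / Dosing: compound as first of three additions / Incubation: overnight seeding, then 1 h dark dye loading / Signal: Fluo-4 NW calcium fluorescence / Evaluation: B-scored fluorescence response ratio / Benchmarks: positive and negative control wells on each plate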
MrgX1 antagonist – antagonists of human MrgX1 receptor; Q96LB2; MRGX1-HEK293 calcium flux, Fluo-4, BAM8-22 antagonism; hits give low values; AID 588676; B-score at 10 µM; 310,000 compounds, 1.3% hits;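 active = calcium-response B-score plate-corrected more than 3 library SD below zero, starting fluorescence within 5 deviations, no agonist response on first addition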;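 also: peak minus trough fluorescence over baseline after final BAM8-22 challenge near maximal dose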
MrgX1 allo act – human MrgX1 positive allosteric modulation, primary screen. Q96LB2. MrgX1-HEK293, Fluo-4 calcium flux, FDSS; hits give high values. B-score at 10 µM. 310,000 compounds, 0.63% hits;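 active = plate-corrected calcium response at least 3 library SD above typical, normal starting fluorescence, not activating the receptor alone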;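 also: compound read alongside a low EC10 to EC30 dose of BAM8-22 agonist; peak minus trough fluorescence over baseline measured at the second addition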
RGS4 act valid – RGS4 activation, validation assay; shares compounds with RGS4 act; HEK293 M3R/RGS4 inducible, carbachol calcium flux Fluo4; inhibition, % at 10 µM; 1,100 compounds, 89% hits;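 active = inhibition above 3 SD of the buffer control wells, cut at about 41% in these data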;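 also: signal is the integrated peak-minus-minimum Fluo4 fluorescence over baseline ratio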
RGS4 act ctr – counter-screen for RGS4 activators: effect in non-induced cells; shares compounds with RGS4 act; HEK293 M3R non-induced RGS4, Fluo4 calcium flux; after carbachol challenge at its EC90; inhibition, % at 10 µM; 1,100 compounds, 82% hits; AID 602283;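 active = inhibition exceeding 3 SD of buffer-only control wells, cut at about 26% in these data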;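 also: percent drop in integrated peak-minus-baseline over baseline Fluo4 ratio after carbachol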
Starred values were filed as active, the others as inactive; i = inactive; x = no result given.

SMILES	RGS4 act	RGS4 block	MrgX1 agonist	MrgX1 antagonist	MrgX1 allo act	RGS4 act valid	RGS4 act ctr
CCC1(CC)Cc2ccccc2C2=C(C(=O)N3CCCCC3)C(=O)C(=O)N21	i	i	i	i	i	x	x
CCCCC(=O)Nc1ccc(C(=O)NNC(=S)NC(=O)c2ccccc2[N+](=O)[O-])cc1	i	i	i	i	i	x	x
CC(C)c1ccc(NC(=S)NCCc2c[nH]c3ccccc23)cc1	i	i	i	i	i	x	x
CC(=O)N1CCN(C2=NC(=O)/C(=C/c3ccc(OS(=O)(=O)c4ccccc4)cc3)S2)CC1	i	i	i	i	i	x	x
Cc1cccc(NC(=O)c2cc(S(=O)(=O)N3CCc4ccccc43)cn2C)c1C	i	i	i	i	i	x	x
COc1ccc(C(=O)OCCN2C(=O)c3ccccc3C2=O)cc1	-8.67*	i	i	i	i	40.0*	83.8*
COc1ccc2c(c1)c1ncn(CCN3CCCC3)c(=O)c1n2C	i	i	i	i	i	x	x
CCOC(=O)c1cc2c(=O)n3ccccc3nc2n(Cc2ccco2)c1=NC(=O)c1ccccc1OCC	i	i	i	i	i	x	x
CCC(CC)C(=O)c1c[nH]c(C(=O)NCc2ccccc2OC)c1	i	i	i	i	i	x	x
Cc1ccc(OCc2cc(C(=O)N3CCc4sccc4C3)no2)cc1C	-7.73*	i	i	i	i	81.0*	44.3*
Cc1nc(N2CCN(Cc3ccccc3)CC2)nc2c1C(=O)CC(c1ccco1)C2 (centres undefined)	-8.44*	i	i	i	i	0.0	0.0
CCCc1ncc(C(O)c2cccc3ccccc23)n1C (centres undefined)	i	i	i	i	i	x	x
CCOc1ccccc1N1CCN(c2ncnc3scc(-c4ccc(OC)cc4)c23)CC1	-10.7*	i	i	i	i	90.5*	43.3*
C=CCNC(=O)c1ccc2nc(-c3ccccc3)c(-c3ccccc3)nc2c1	-8.91*	i	i	i	i	77.0*	44.3*
Cc1nc2ccc(NC(=O)c3cccc(S(=O)(=O)N(C)c4ccccc4)c3)cc2s1	-8.94*	i	i	i	i	88.5*	69.3*
CCC(=O)N1CCN(c2ccnc3cc(Cl)ccc23)CC1	i	i	i	i	i	x	x
COc1ccc(S(=O)(=O)N2CCN(C)CC2)cc1C(=O)Nc1ccccc1	i	i	i	i	i	x	x
O=C1CCCN1CCCNS(=O)(=O)c1ccc(Br)cc1	i	i	i	i	i	x	x
O=C(O)COc1ccc(/C=N/n2c(COc3ccccc3)nc3ccccc3c2=O)cc1	i	i	i	i	i	x	x
c1ccc2nc3c(nc2c1)OCC1CCCCN31 (centres undefined)	-7.63*	i	i	i	i	72.5*	83.8*
O=C(CNC1CCCCCC1)Nc1ccc(S(=O)(=O)NC2CC2)cc1	-7.72*	i	i	i	i	64.0*	83.8*
O=C(Nc1ccc(N2CCN(c3ncccc3C(F)(F)F)CC2)nc1)c1cccs1	-7.77*	i	i	i	i	92.0*	96.3*
Cc1ccc(S(=O)(=O)Nc2c(C(=O)O)[nH]c3ccccc23)c(C)c1	i	i	i	i	i	x	x
CC(C)N(CCNC(=O)C1CCCN(c2ncnc3c2nc2n3CCCCC2)C1)Cc1ccccc1 (centres undefined)	i	i	i	i	i	x	x
O=C(CSc1ncc(-c2ccccc2)n1C1CCCC1)N1CCc2ccccc21	-7.65*	i	i	i	i	53.5*	83.8*
SMILES	RGS4 act	RGS4 block	MrgX1 agonist	MrgX1 antagonist	MrgX1 allo act	RGS4 act valid	RGS4 act ctr
C=CCn1c(C(O)c2ccccc2)nc2ccccc21 (centres undefined)	i	i	i	i	i	x	x
CC(C)=CCc1c(O)ccc2c1OC(c1ccc(O)c(O)c1)CC2=O (centres undefined)	-8.7*	i	i	i	i	93.0*	78.3*
Cc1cccc(NC(=S)NNC(=O)c2ccc(Br)o2)c1	i	i	i	i	i	x	x
O=C(NC1CC2CCCC(C1)N2Cc1ccccc1)C1CCCCC1 (centres undefined)	-9.86*	i	i	i	i	59.5*	0.0
CCN1C(=O)CS/C1=C(\C#N)S(=O)(=O)c1ccccc1	i	i	41.5*	i	i	x	x
CC(=O)N1CCOc2ccc(S(=O)(=O)N3CCC(C(=O)Nc4ccc(C)cc4C)CC3)cc21	-8.63*	i	i	i	i	0.0	0.0
O=c1c2c(nc3n1CCCCC3)-c1ccccc1CC21CCCCC1	-15.9*	i	i	i	i	90.5*	78.8*
CC(C)NS(=O)(=O)c1ccc(OCC(=O)N2CCc3ccccc3C2)cc1	i	i	i	i	i	x	x
S=c1[nH]nc(C2CCCCC2)n1/N=C/c1cccs1	i	i	i	i	i	x	x
Cc1cc(=O)n2c3ccccc3n(CC(O)CN3CCN(Cc4ccccc4)CC3)c2c1C#N (centres undefined)	-10.4*	i	i	i	i	73.5*	42.8*
CCOCCCn1c(=S)[nH]c2cc(C(=O)NCCOC)ccc2c1=O	i	i	i	i	i	x	x
C=CCOc1cccc(/C=N/NC(=O)CC(=O)NC2CCCCC2)c1	i	i	i	i	i	x	x
Cc1noc(NS(=O)(=O)c2ccc(N/C=C\C(=O)c3cccs3)cc2)c1C	i	i	i	i	i	x	x
CCCCOc1ccc(C(=O)N2CCC(C)CC2)cc1	i	i	i	i	i	x	x
OCC1(Cc2ccccc2)CCN(Cc2ccc(-c3ccco3)cc2)CC1	-9.97*	i	i	i	i	89.5*	51.8*
COc1ccc(-c2cn[nH]c2-c2ccc(OCc3ccccc3)cc2O)cc1	-9.74*	i	i	i	i	0.0	0.0
CS(=O)(=O)N1CCc2ccc(NC(=O)C3CCCO3)cc2C1 (centres undefined)	i	i	i	i	i	x	x
O=C(NC(=S)Nc1ccc(CN2CCOCC2)cc1)c1ccc(-c2cccc(Cl)c2)o1	-9.92*	i	i	i	i	93.5*	91.3*
C=CCN(C(=O)c1cccc(N2C(=O)C3CC=CC(C)C3C2=O)c1)c1ccccc1 (centres undefined)	i	i	i	i	i	x	x
Brc1cccc(OCCCCN2CCCCC2)c1	-8.58*	i	i	i	i	91.5*	65.8*

High-throughput results (PubChem)
